Measurements taken from ChEMBL document CHEMBL1145607, “Design, synthesis and evaluation of 2-phenyl-1H-benzo[d]imidazole-4,7-diones as vascular smooth muscle cell proliferation inhibitors” (Bioorg Med Chem Lett, 2008).
Calls of active or inactive are those of the source. The rule behind the calls is not given here.

Assays:
[1] = Antiproliferative activity against PDGF-induced rat aortic VSMC by colorimetric assay; format: functional, tissue-based; conditions: Aorta
Procedure, shortened: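 Rat aortic SMCs stimulated with PDGF; inhibition of proliferation read by a colorimetric assay; IC50 values determined by comparison to mycophenolic acid as standard agent.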

[2] = Down-regulation of cyclin A protein expression in rat aortic VSMC at 1 ug/ml after 48 hrs by Western blot; format: functional, tissue-based; conditions: Aorta
Procedure, shortened: (§1)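 Total cell lysates from cultured SMCs treated with 1 µg/mL for 48 h; PCNA, cyclin A, cyclin D1, pRb (also cdk 2) probed by Western blot.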

[3] = biological target: RAC-alpha serine/threonine-protein kinase (Rattus norvegicus) (UniProt P47196); assay: Inhibition of Akt phosphorylation in rat aortic VSMC at 1 ug/ml after 1 hr; format: tissue-based; conditions: Aorta
Chain of RAC-alpha serine/threonine-protein kinase (Rattus norvegicus) (P47196 whole entry): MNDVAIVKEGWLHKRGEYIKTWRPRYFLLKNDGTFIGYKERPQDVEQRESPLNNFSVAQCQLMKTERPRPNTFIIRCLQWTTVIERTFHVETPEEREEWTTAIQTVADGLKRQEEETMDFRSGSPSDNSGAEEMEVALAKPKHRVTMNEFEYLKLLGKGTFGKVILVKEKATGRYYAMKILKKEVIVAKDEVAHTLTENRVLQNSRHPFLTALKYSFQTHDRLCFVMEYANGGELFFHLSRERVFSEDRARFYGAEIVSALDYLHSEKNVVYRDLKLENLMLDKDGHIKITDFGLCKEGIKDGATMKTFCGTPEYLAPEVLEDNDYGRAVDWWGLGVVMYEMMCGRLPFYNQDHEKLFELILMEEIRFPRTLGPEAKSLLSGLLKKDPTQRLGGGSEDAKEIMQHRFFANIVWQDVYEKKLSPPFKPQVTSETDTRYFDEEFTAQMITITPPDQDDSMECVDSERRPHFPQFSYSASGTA
Procedure, shortened: (§2)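 Cultured SMCs exposed to test agent for 1 h; phosphorylated ERK and phosphorylated Akt examined by Western blot.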

[4] = system: VSMC; assay: Antiproliferative activity against PDGF-induced rat aortic VSMC assessed as cell density at 1 ug/ml after 48 hrs by phase-contrast microscope; format: functional, cell-based
Procedure, shortened: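 Cultured rat aortic SMCs exposed to 1 µg/mL test agent or DMSO vehicle alone for 48 h; cell density judged by observation and photography under a phase-contrast microscope.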

[5] = Cell cycle arrest in rat aortic VSMC assessed as DNA accumulation at S phase at 1 ug/ml after 48 hrs relative to control; format: functional, cell-based
Procedure, shortened: (§3)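 Cultured SMCs treated with 1 µg/mL for 48 h alongside a vehicle-treated control; DNA content per cell-cycle phase analysed by flow cytometry.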

[6] = Cell cycle arrest in rat aortic VSMC assessed as DNA accumulation at G0/G1 phase at 1 ug/ml after 48 hrs relative to control; format: functional, cell-based; procedure, shortened: as §3
[7] = Cell cycle arrest in rat aortic VSMC assessed as DNA accumulation at G2/M phase at 1 ug/ml after 48 hrs relative to control; format: functional, cell-based; procedure, shortened: as §3
[8] = organism: Rattus norvegicus; assay: Inhibition of ERK phosphorylation in rat aortic VSMC at 1 ug/ml after 1 hr; format: tissue-based; conditions: Aorta; procedure, shortened: as §2
[9] = system: VSMC; assay: Effect on pRb protein expression in rat aortic VSMC at 1 ug/ml after 48 hrs by Western blot; format: functional, tissue-based; conditions: Aorta; procedure, shortened: as §1
[10] = system: VSMC; assay: Effect on cyclin D1 protein expression in rat aortic VSMC at 1 ug/ml after 48 hrs by Western blot; format: functional, tissue-based; conditions: Aorta; procedure, shortened: as §1
[11] = Down-regulation of PCNA protein expression in rat aortic VSMC at 1 ug/ml after 48 hrs by Western blot; format: functional, tissue-based; conditions: Aorta; procedure, shortened: as §1

SMILES	IC50 [1] [µM]	other results
Cc1cccc(SC2=C(Cl)C(=O)c3nc(-c4ccccc4)[nH]c3C2=O)c1	2	
O=C1C(Cl)=C(Nc2ccc(Cl)cc2)C(=O)c2[nH]c(-c3ccccc3)nc21	5.3	
O=C1C(Cl)=C(Nc2ccc(Br)cc2)C(=O)c2[nH]c(-c3ccncc3)nc21	100	
O=C1C(Cl)=C(Sc2ccc(Cl)cc2)C(=O)c2[nH]c(-c3ccccn3)nc21	4	
Cc1ccc(NC2=C(Cl)C(=O)c3nc(-c4ccccn4)[nH]c3C2=O)cc1	50	
O=C1C(Cl)=C(Nc2ccc(F)cc2)C(=O)c2[nH]c(-c3cccnc3)nc21	21	
O=C1C(Cl)=C(Sc2ccc(O)cc2)C(=O)c2[nH]c(-c3ccccc3)nc21	2	
O=C1C(Cl)=C(Nc2ccc(OC(F)(F)F)cc2)C(=O)c2[nH]c(-c3ccccc3)nc21	1.5	
COc1ccc(NC2=C(Cl)C(=O)c3nc(-c4ccccc4)[nH]c3C2=O)cc1	2	
O=C1C(Cl)=C(Sc2ccc(Br)cc2)C(=O)c2[nH]c(-c3ccccc3)nc21	1.5	
COc1ccc(NC2=C(Cl)C(=O)c3nc(-c4ccncc4)[nH]c3C2=O)cc1	50	
O=C1C(Cl)=C(Nc2ccc(C(F)(F)F)cc2)C(=O)c2[nH]c(-c3ccccc3)nc21	9.4	
Cc1ccc(NC2=C(Cl)C(=O)c3nc(-c4ccccc4)[nH]c3C2=O)cc1	3	
O=C1C(Cl)=C(Sc2ccc(Br)cc2)C(=O)c2[nH]c(-c3ccccn3)nc21	12	
O=C1C(Cl)=C(Nc2ccc(Br)cc2)C(=O)c2[nH]c(-c3cccnc3)nc21	50	
Cc1ccc(SC2=C(Cl)C(=O)c3nc(-c4ccccn4)[nH]c3C2=O)cc1	2.5	
O=C1C(Cl)=C(Nc2ccc(C(F)(F)F)cc2)C(=O)c2[nH]c(-c3ccccn3)nc21	1	
O=C1C(Cl)=C(Nc2ccc(F)cc2)C(=O)c2[nH]c(-c3ccncc3)nc21	50	

SMILES	IC50 [1] [µM]	other results
COc1ccc(NC2=C(Cl)C(=O)c3nc(-c4ccccn4)[nH]c3C2=O)cc1	20	
COc1ccc(NC2=C(Cl)C(=O)c3nc(-c4cccnc4)[nH]c3C2=O)cc1	42	
CCc1ccc(SC2=C(Cl)C(=O)c3nc(-c4ccccn4)[nH]c3C2=O)cc1	7	
Cc1ccc(SC2=C(Cl)C(=O)c3nc(-c4ccccc4)[nH]c3C2=O)cc1	1	
CCc1ccc(NC2=C(Cl)C(=O)c3nc(-c4ccccc4)[nH]c3C2=O)cc1	10.7	
O=C1C(Cl)=C(Sc2ccccc2)C(=O)c2[nH]c(-c3ccccc3)nc21	1.5	
COc1ccc(SC2=C(Cl)C(=O)c3nc(-c4ccccn4)[nH]c3C2=O)cc1	4.2	
O=C1C(Cl)=C(Nc2ccccc2)C(=O)c2[nH]c(-c3ccccc3)nc21	4	
O=C1C(Cl)=C(Nc2ccc(Br)cc2)C(=O)c2[nH]c(-c3ccccn3)nc21	6.5	
COc1ccc(SC2=C(Cl)C(=O)c3nc(-c4ccccc4)[nH]c3C2=O)cc1	1	Activity [2]: Active; Activity [3]: Active; Activity [4]: Active; Activity [5]: 22.4%; Activity [6]: 59.6%; Activity [7]: 8%; Activity [8]: Active; Activity [9]: Active; Activity [10]: Active; Activity [11]: Active
O=C1C(Cl)=C(Nc2ccc(Cl)cc2)C(=O)c2[nH]c(-c3ccccn3)nc21	12.1	
COc1c(C)c2c(c(O)c1C/C=C(\C)CCC(=O)O)C(=O)OC2 [MYCOPHENOLIC ACID]	1	
Cc1ccc(NC2=C(Cl)C(=O)c3nc(-c4ccccc4)[nH]c3C2=O)cc1C	3	
O=C1C(Cl)=C(Nc2ccc(Cl)cc2)C(=O)c2[nH]c(-c3cccnc3)nc21	20	
O=C1C(Cl)=C(Nc2ccc(F)cc2)C(=O)c2[nH]c(-c3ccccn3)nc21	9.4	
CCOc1ccc(NC2=C(Cl)C(=O)c3nc(-c4ccccc4)[nH]c3C2=O)cc1	50	
O=C1C(Cl)=C(Nc2ccc(OC(F)(F)F)cc2)C(=O)c2[nH]c(-c3ccccn3)nc21	20	
O=C1C(Cl)=C(Nc2ccc(Cl)cc2)C(=O)c2[nH]c(-c3ccncc3)nc21	25	
